In ChEMBL document CHEMBL4251619, “A new family of densely functionalized fused-benzoquinones as potent human protein kinase CK2 inhibitors” (Eur J Med Chem, 2018):
Activity calls are given as the source filed them. The rule behind the calls is not given here.

Tests used:
[1] = biological target: T1, Casein kinase II alpha/beta (Homo sapiens, UniProt P68400); assay: Inhibition of human CK2-alpha/beta expressed in Escherichia coli BL21(DE3) using RRRDDDSDDD peptide as substrate after 15 mins by capillary electrophoresis method
MCF7 [2] = assay: Cytotoxicity against human MCF7 cells assessed as inhibition of cell viability at 10 uM after 48 hrs by MTT assay; assay type: functional, cell-based
Method in brief: (§1)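 MCF-7 cells grown in RPMI 1640 with GlutaMax and 10% FCS. Seeded at 1 x 10^5 cells/well and left overnight, then given fresh medium with inhibitor at 10 or 100 µM; 1% DMSO as control. After 48 h at 37 °C, 5% CO₂, MTT was added (0.5 mg/mL final) for 2 h. Formazan dissolved in DMSO and read at 570 nm against 630 nm reference. Triplicates, three independent experiments, mean ± SD.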

Casein kinase 2 = Casein kinase 2 (Homo sapiens, UniProt P67870+P68400+P19784+Q8NEV1); assay: Inhibition of CK2 (unknown origin); assay type: protein assay
MCF7 [3] = assay: Cytotoxicity against human MCF7 cells assessed as inhibition of cell viability at 100 uM after 48 hrs by MTT assay relative to control; assay type: functional; conditions: MCF7, 48 h; method in brief: as §1
[4] = biological target: T1, Casein kinase II alpha/beta; assay: ATP-competitive inhibition of human CK2-alpha/beta expressed in Escherichia coli BL21(DE3) using RRRDDDSDDD peptide as substrate after 15 mins in presence of varying levels of ATP by capillary electrophoresis method

IC50 [1]	IC50 (Casein kinase 2)	Ki [4]	SMILES	inhibition (MCF7 [2])	inhibition at 100 µM (MCF7 [3])
1940 nM			CCCCCCCCCCCC1=C(O)C(=O)C2=C(OC(N)=C(C#N)C2c2ccc3c(c2)OCO3)C1=O (stereo unspecified)		
900 nM	< 1000 nM		CCCCCCCCCCCC1=C(O)C(=O)C2=C(OC(N)=C(C#N)C2c2ccc(Cl)cc2)C1=O (stereo unspecified)	inactive	
890 nM			CCCCCCCCCCCC1=C(O)C(=O)C2=C(OC(N)=C(C#N)C2c2cccc([N+](=O)[O-])c2)C1=O (stereo unspecified)	inactive	65%
996 nM			CCCCCCCCCCCC1=C(O)C(=O)C2=C(OC(N)=C(C#N)C2c2cccc(F)c2)C1=O (stereo unspecified)	inactive	60%
220 nM			CCCCCCCCCCCC1=C(O)C(=O)C2=C(OC(N)=C(C#N)C2c2ccc([N+](=O)[O-])cc2)C1=O (stereo unspecified)	inactive	90%
1990 nM			CCCCCCCCC1=C(O)C(=O)C2=C(OC(N)=C(C#N)C2c2ccc([N+](=O)[O-])cc2)C1=O (stereo unspecified)		
1380 nM			CCCCCCCCCCCC1=C(O)C(=O)C2=C(OC(N)=C(C#N)C2c2cccnc2)C1=O (stereo unspecified)		
1360 nM			CCCCCCCCCCCC1=C(O)C(=O)C2=C(OC(N)=C(C#N)C2c2ccc(C(=O)O)cc2)C1=O (stereo unspecified)		
720 nM			CCCCCCCCCCCC1=C(O)C(=O)C2=C(OC(N)=C(C#N)C2c2ccco2)C1=O (stereo unspecified)		
3710 nM			CCCCCCCCCCCC1=C(O)C(=O)C2=C(OC(N)=C(C#N)C2CCCCCC)C1=O (stereo unspecified)		
840 nM			CCCCCCCCCCCC1=C(O)C(=O)C2=C(OC(N)=C(C#N)C2c2ccc(OC)cc2)C1=O (stereo unspecified)	inactive	55%
570 nM		390 nM	CCCCCCCCCCCC1=C(O)C(=O)C2=C(OC(N)=C(C#N)C2c2ccccc2)C1=O (stereo unspecified)	inactive	50%
1440 nM			CCCCCCCCCCCC1=C(O)C(=O)C2=C(OC(N)=C(C#N)C2c2ccncc2)C1=O (stereo unspecified)		
